Measured values: ChEMBL document CHEMBL4028805, “Phenylthiazole Antibacterial Agents Targeting Cell Wall Synthesis Exhibit Potent Activity in Vitro and in Vivo against Vancomycin-Resistant Enterococci” (J Med Chem, 2017)
In brackets after ≈: the same amount, converted by molar mass. Activity calls are given as the source filed them. No cut-off for these calls is given here.

Columns and labels:
[1] = tested on: Escherichia coli; test: Antibacterial activity against tolC deficient Escherichia coli assessed as cell shape defects at 25 ug/ml after 30 mins in presence of sucrose by FM4-64/DAPI/SYTOX Green staining-based deconvolution microscopic analysis; format: functional
[2] = tested on: Enterococcus faecium; test: Bactericidal activity against vancomycin-resistant Enterococcus faecium ATCC 700221 assessed as bacterial regrowth at 4 times MIC after 22 hrs by time-kill assay; format: functional
Procedure, shortened: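 Late-log cells diluted to ~5 × 10^6 CFU/mL and exposed in triplicate to 4 × MIC, in TSB (E. faecalis HM-201) or BHI (E. faecium ATCC 700221) at 37 °C. Sampled at 0, 2, 4, 6, 8, 10, 12 and 24 h, diluted serially in PBS and plated on TSA or BHI agar. CFU/mL counted after 18–22 h. DMSO served as negative control.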

[3] = Induction of proton motive force collapse in Escherichia coli inverted membrane vesicle in presence of ATP-driven PMF generation system by ACMA-based fluorescence assay; format: functional, cell membranes
Procedure, shortened: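 E. coli inverted membrane vesicles (0.1 mg/mL membrane protein) with 2 μM ACMA and 0.5 mM ATP or succinate, in 10 mM HEPES-KOH, 5 mM MgSO4, 100 mM KCl, pH 7.5. Proton gradient followed by ACMA fluorescence (ex 410/em 480 nm). EC50 taken from dose-response curves. CCCP used as reference uncoupler.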

[4] = tested on: Enterococcus faecalis; test: Antibacterial activity against vancomycin-resistant Enterococcus faecalis HM-201 infected in Caenorhabditis elegans AU37 assessed as reduction in bacterial burden at 20 ug/ml after 18 hrs by CFU-based […] analysis relative to control; format: functional; parameters: scale not given: the % may be the effect or the level left
Procedure, shortened: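 C. elegans AU37 adults infected on an E. faecalis HM-201 lawn for 2 h, washed in M9, 20–25 worms per well. Treated in triplicate with 20 μg/mL, with water as negative control. Worms washed, lysed with silicon carbide by vortexing, diluted serially and plated on TSA with 50 μg/mL gentamicin. CFU counted after 18 h at 37 °C and expressed as % reduction versus untreated worms.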

[5] = tested on: Enterococcus faecalis; test: Potentiation of gentamicin-induced antibacterial activity against Enterococcus faecalis ATCC 51299 assessed as gentamicin MIC preincubated for 30 mins followed by gentamicin addition measured after 18 to 21 hrs; format: functional
Procedure, shortened: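 Enterococcal suspensions at 5×10^5 CFU/mL preincubated with compound at ½ × MIC for 30 min at room temperature.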

[6] = tested on: Escherichia coli; test: Antibacterial activity against Escherichia coli 1411 after 18 to 22 hrs in absence of colistin by broth microdilution method; format: functional
Procedure, shortened: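 Broth microdilution per CLSI guidelines. Gram-negatives grown in TSB. Each strain tested alone and again with colistin at ¼ × MIC to permeabilize the outer membrane. Plates incubated at 37 °C for 18–22 h. MIC read as the lowest concentration showing no visible growth.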

[7] = Inhibition of Escherichia coli UPPS using IPP and FPP as substrate preincubated for 30 mins followed by substrate addition measured after 20 mins by malachite green phosphate assay
Procedure, shortened: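 Purified E. coli UPPS preincubated 30 min at room temperature with inhibitor (200 to 0.2 μM) in 100 mM HEPES, 50 mM NaCl, 0.5 mM MgCl2, 0.02% DDM, pH 7.5. Then 10 μM IPP and FPP added with 0.375 U/mL inorganic phosphatase. Phosphate read by malachite green at 620 nm. IC50 from dose-response curves.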

CCCCc1ccc(-c2nc(C)c(/C(C)=N/NC(=N)N)s2)cc1
Activity [1]: Active | Activity [2]: Active | EC50 [3]: 12 µM | Activity [4]: 89% | Activity [5]: inactive | MIC [6]: 64 µg/mL (≈ 194 µM) | IC50 [7]: 19 µM
